Results on two compounds are retold here after ChEMBL document CHEMBL4325910, “Design and synthesis of rosiglitazone-ferulic acid-nitric oxide donor trihybrids for improving glucose tolerance” (Eur J Med Chem, 2019).

One data set deals with L02. Description: Inhibition of cellular glucose output in dexamethasone-induced insulin resistant human L02 cells assessed as insulin-stimulated glucose uptake at 10 uM preincubated for 24 hrs followed by insulin stimulation measured after 24 hrs by glucose oxidase method (reference value: 4.5 +/- 0.7%). The data set is classed as functional. The arrangement: scale not given: the % may be the effect or the level left.

Data set [1] deals with 3T3-L1. The data set is described as follows: Induction of insulin-stimulated 2-NBDG uptake in TNF-alpha-induced insulin resistant mouse 3T3L1 cells at 10 uM preincubated for 48 hrs followed by 2-NBDG addition measured after 30 mins in presence of insulin by fluorescence assay. In kind it is functional, cell-based. A digest of the protocol: (§1)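 Day-8 differentiated 3T3-L1 adipocytes received TNF-α (4 ng/mL) daily for 4 days. They were pretreated in triplicate for 48 h (C-PTIO 20 μM where indicated), then given 100 μM 2-NBDG at 37 °C for 30 min in the dark, with or without insulin. After KRP washes, fluorescence was read at Ex/Em 485/515 nm. Three experiments, mean ± SD.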

Data set [2] relates to 3T3-L1. The data set is described as follows: Induction of insulin-stimulated 2-NBDG uptake in TNF-alpha-induced insulin resistant mouse 3T3L1 cells preincubated for 48 hrs followed by 2-NBDG addition measured after 30 mins in presence of insulin by fluorescence assay. In kind it is functional, cell-based. A digest of the protocol: as §1
The nature of data set [3]: Toxicity in spontaneous db/db BKS.Cg-Dock7m +/+ Leprdb/J mouse assessed as body weight gain at 27 umol/kg, po administered as daily dose via gavage treated for 18 days measured post last dose (reference value: 5.6 +/- 2.1 g). In kind it is organism-based. The following applies: in vivo, 432 h.
In data set [4] the test system is 3T3-L1. Description: Induction of adipogenesis in mouse 3T3L1 preadipocytes assessed as increase in intracellular triglyceride level at 10 uM treated every other day up to day 14 by AdipoRed staining based confocal microscopic method. In kind it is functional, cell-based. A digest of the protocol:
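3T3-L1 preadipocytes were grown to confluence plus 48 h. Differentiation was induced with 1.0 μM dexamethasone, 0.5 mM IBMX and 1.0 μg/mL insulin for 48 h, then insulin alone. Compound or 0.1% DMSO was added every other day to day 14. Cells were washed in KRP, stained with AdipoRed for 15 min in the dark, imaged confocally and read at Ex/Em 485/572 nm.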

Data set [5] deals with Platelet. The data set is described as follows: Antiplatelet activity in platelet rich plasma (unknown origin) assessed as inhibition of arachidonic acid-induced platelet aggregation. The data set is classed as functional, cell-based.
Data set [6] concerns Platelet. The data set is described as follows: Antiplatelet activity in platelet rich plasma (unknown origin) assessed as inhibition of ADP-induced platelet aggregation at 2 mM relative to control. The data set is classed as functional.
For data set [7], the system named is Platelet. The data set is described as follows: Antiplatelet activity in platelet rich plasma (unknown origin) assessed as inhibition of ADP-induced platelet aggregation at 8 mM relative to control. In kind it is functional.
Data set [8] concerns Platelet. Description: Antiplatelet activity in platelet rich plasma (unknown origin) assessed as inhibition of ADP-induced platelet aggregation. The data set is classed as functional, cell-based.
Data set [9] concerns the target Voltage-gated inwardly rectifying potassium channel KCNH2 (Homo sapiens, UniProt Q12809). The data set is described as follows: Inhibition of human ERG expressed in CHO cells by patch clamp assay. The data set is classed as cell-based. (In general: Patch clamp records ionic current or voltage across a cell membrane.)
Data set [10] addresses T1, hERG (KCNH2) (Homo sapiens, UniProt Q12809). Description: Inhibition of human ERG expressed in CHO cells at 1.25 uM by patch clamp assay relative to control. In kind it is cell-based. The following applies: CHO cells that express hERG.
In data set [11] the target is T1, hERG (KCNH2). The data set is described as follows: Inhibition of human ERG expressed in CHO cells at 2.5 uM by patch clamp assay relative to control. The data set is classed as cell-based. As to conditions: CHO cells that express hERG.
The target in data set [12] is T1, hERG (KCNH2). Description: Inhibition of human ERG expressed in CHO cells at 5 uM by patch clamp assay relative to control. The data set is classed as cell-based. The following applies: CHO cells that express hERG.
Data set [13] deals with T1, hERG (KCNH2). The data set is described as follows: Inhibition of human ERG expressed in CHO cells at 10 uM by patch clamp assay relative to control. The data set is classed as cell-based. The following applies: CHO cells that express hERG.
Data set [14] has as its target T1, hERG (KCNH2). Description: Inhibition of human ERG expressed in CHO cells at 20 uM by patch clamp assay relative to control. The data set is classed as cell-based. The following applies: CHO cells that express hERG.
Data set [15] deals with T1, hERG (KCNH2). Description: Inhibition of human ERG expressed in CHO cells at 40 uM by patch clamp assay relative to control. The following applies: CHO cells that express hERG. In kind it is cell-based.
The nature of data set [16]: Toxicity in po dosed ICR mouse administered as single dose via gavage treated on day 1 and measured daily up to 14 days. The following applies: in vivo. In kind it is organism-based. A digest of the protocol:
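Mice of both sexes, 7 weeks old, were randomized and given one oral gavage dose on day 1. Dose levels were 500, 1000, 2000, 3000, 4000 or 5000 mg/kg, or 2000, 4000 and 5000 mg/kg, with n = 10 per group. Behaviour, health and mortality were checked daily for 14 days, and total deaths were counted on day 14. LD50 was calculated with 95% confidence limits.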

For data set [17], the target named is T2, Aquaporin-2 (Homo sapiens, UniProt P41181).
T2 sequence (P41181 whole entry): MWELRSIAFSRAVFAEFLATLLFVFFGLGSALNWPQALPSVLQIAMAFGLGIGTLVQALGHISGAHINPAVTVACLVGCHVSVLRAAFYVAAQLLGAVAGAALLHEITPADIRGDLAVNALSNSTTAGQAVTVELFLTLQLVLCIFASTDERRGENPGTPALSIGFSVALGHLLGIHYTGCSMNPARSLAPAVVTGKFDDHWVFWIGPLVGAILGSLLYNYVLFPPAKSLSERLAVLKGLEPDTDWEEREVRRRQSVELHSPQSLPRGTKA
The data set is described as follows: Induction of membrane translocation of biotinylated human AQP2 expressed in rat IMCD cells at 10 to 50 uM after 30 mins by Western blot analysis. The data set is classed as cell-based. As to conditions: 0.5 h. In outline:
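Human AQP2-transfected primary rat IMCD cells were treated for 30 min. Surface proteins were biotinylated with sulfo-NHS-LC-biotin (3 mg/mL, 60 min, 4 °C), then cells lysed in 1% NP-40 and pulled down overnight on streptavidin beads. Biotinylated and total AQP2 (30 μg/lane) were blotted with anti-AQP2 and quantified by densitometry as the biotinylated/total ratio. Three experiments, mean ± SD.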
Background: Immunoblotting shows a protein as a band on a membrane.

In data set [18] the target is T2, Aquaporin-2. The data set is described as follows: Induction of membrane translocation of biotinylated human AQP2 expressed in rat IMCD cells at 10 to 50 uM after 30 mins by FITC-staining based confocal fluorescence microscopic analysis. The data set is classed as cell-based. The following applies: 0.5 h. A digest of the protocol: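 Primary SD rat IMCD cells, day 5, were transfected with a human AQP2 plasmid (5 h, serum-free) and cultured 48 h. They were treated for 30 min, with 0.1% DMSO as vehicle and forskolin 100 μM as reference. Cells were fixed in paraformaldehyde, permeabilized with Triton X-100 and quenched with H2O2/methanol. They were stained with FITC-anti-AQP2 and imaged by confocal microscopy.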

In data set [19] the test system is 3T3-L1. The data set is described as follows: Inhibition of ROS production in TNF-alpha-induced insulin resistant mouse 3T3L1 cells at 3 to 10 uM after 48 hrs by DCFH-DA dye-based fluorescence assay. In kind it is functional, cell-based.
Data set [20] in a line: Metabolic stability in simulated gastric fluid at pH 1.5 measured immediately after compound addition by HPLC analysis. In kind it is ADME. The following applies: read-out: Stability. In outline:
(§2)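 Gastric fluid was 1% pepsin in water, pH 1.5. Intestinal fluid was 1% trypsin with 0.68% KH2PO4, pH 6.8. Compound (100 mM DMSO stock) was diluted 1:1000 into each, in triplicate. Incubation was at 37 °C for 0, 2, 4, 6, 16 or 24 h. Acetonitrile (3 volumes) stopped it, then HPLC at 254 nm.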

The nature of data set [21]: Metabolic stability in simulated gastric fluid at pH 1.5 measured after 6 hrs by HPLC analysis. The data set is classed as ADME. The following applies: read-out: Stability. A digest of the protocol: as §2
Data set [22] concerns Platelet. The data set is described as follows: Antiplatelet activity in platelet rich plasma (unknown origin) assessed as inhibition of arachidonic acid-induced platelet aggregation at 0.1 mM relative to control. The data set is classed as functional.
The test system of data set [23] is Platelet. Description: Antiplatelet activity in platelet rich plasma (unknown origin) assessed as inhibition of ADP-induced platelet aggregation at 0.4 mM relative to control. In kind it is functional.

SMILES strings stand for the structures. The source made the active and inactive calls. The rule behind the calls is not given here.

T1 sequence (Q12809 whole entry): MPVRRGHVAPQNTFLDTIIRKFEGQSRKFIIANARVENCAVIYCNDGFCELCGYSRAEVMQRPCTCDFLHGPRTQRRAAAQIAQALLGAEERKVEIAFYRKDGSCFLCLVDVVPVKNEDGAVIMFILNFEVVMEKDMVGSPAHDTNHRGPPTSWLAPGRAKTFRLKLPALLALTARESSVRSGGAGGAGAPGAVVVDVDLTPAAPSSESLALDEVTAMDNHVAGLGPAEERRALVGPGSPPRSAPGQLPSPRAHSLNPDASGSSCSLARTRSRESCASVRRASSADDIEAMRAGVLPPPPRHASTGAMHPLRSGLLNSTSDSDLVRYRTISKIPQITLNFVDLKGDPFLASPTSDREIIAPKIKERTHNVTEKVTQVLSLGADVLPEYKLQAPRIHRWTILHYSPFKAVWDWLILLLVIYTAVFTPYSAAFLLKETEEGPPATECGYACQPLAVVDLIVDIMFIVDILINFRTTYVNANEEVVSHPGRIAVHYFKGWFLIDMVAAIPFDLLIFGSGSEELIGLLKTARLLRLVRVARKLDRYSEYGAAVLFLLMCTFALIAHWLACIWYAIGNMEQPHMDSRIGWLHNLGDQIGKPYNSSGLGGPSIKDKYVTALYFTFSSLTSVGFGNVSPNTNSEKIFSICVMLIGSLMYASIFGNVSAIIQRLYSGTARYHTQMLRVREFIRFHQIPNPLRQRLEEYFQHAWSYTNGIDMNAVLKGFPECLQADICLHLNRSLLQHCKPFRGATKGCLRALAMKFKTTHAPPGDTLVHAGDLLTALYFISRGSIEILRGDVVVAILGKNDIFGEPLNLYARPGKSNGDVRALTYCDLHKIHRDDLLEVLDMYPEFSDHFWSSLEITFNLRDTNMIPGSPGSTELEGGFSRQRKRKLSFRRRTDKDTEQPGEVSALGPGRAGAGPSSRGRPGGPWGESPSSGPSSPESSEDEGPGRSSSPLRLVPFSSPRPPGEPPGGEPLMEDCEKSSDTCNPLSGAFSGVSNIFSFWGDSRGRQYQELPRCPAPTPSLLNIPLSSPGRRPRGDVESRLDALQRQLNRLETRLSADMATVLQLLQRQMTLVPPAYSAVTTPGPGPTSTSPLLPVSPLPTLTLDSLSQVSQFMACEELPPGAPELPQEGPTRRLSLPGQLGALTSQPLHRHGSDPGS
Sequence of Voltage-gated inwardly rectifying potassium channel KCNH2 (Q12809 whole entry): as above

With `CN(CCOc1ccc(CC2SC(=O)NC2=O)cc1)c1ccccn1` (stereo unspecified) [ROSIGLITAZONE], the Activity in the data set with L02 is listed as 11.8%; in [3], 6.6 g; on Aquaporin-2 [17], “Active”; on Aquaporin-2 [18], “Active”. The outcome in the data set on 3T3-L1 [1] and in the data set with 3T3-L1 [4] was Active. Besides, the concentration giving a half-maximal response (EC50) in the data set on 3T3-L1 [2] was 1.72 µM. Moreover, the figures for the half-inhibitory concentration (IC50) (with Platelet [5]; in the data set on Platelet [8]; in data set [9]) were 6400 µM, 5700 µM and 29.5 µM, respectively. The inhibition at 2000 µM in the data set with Platelet [6] was 25.3%. Moreover, the inhibition at 8000 µM in the data set with Platelet [7] amounted to 64%. Also, on hERG (KCNH2) [10], the inhibition at 1.25 µM was found to be 9.38%. Besides, on hERG (KCNH2) [11], the inhibition at 2.5 µM was 17.3%. On hERG (KCNH2) [12], this compound showed an inhibition at 5 µM of 23.3%. The compound also displayed an inhibition at 10 µM against hERG (KCNH2) [13] of 30.1%. The inhibition at 20 µM against hERG (KCNH2) [14] is 42.5%. For the same compound, at hERG (KCNH2) [15], at 40 µM the inhibition was 57.9%. The 50% lethal dose (LD50) at 336 h in data set [16] is 2580 mg/kg.
`CCN(CC)/[N+]([O-])=N/OCOC(=O)/C=C/c1ccc(OC(=O)OCN2C(=O)SC(Cc3ccc(OCCN(C)c4ccccn4)cc3)C2=O)c(OC)c1` (stereo unspecified): the Activity is recorded as 47.8% in the data set on L02, 3.4 g in data set [3], “Not Active” at Aquaporin-2 [17] and “Not Active” at Aquaporin-2 [18]. The outcome in the data set on 3T3-L1 [1] and in the data set on 3T3-L1 [4] was Active. In addition, in the data set with 3T3-L1 [2], the EC50 is 1.08 µM. The inhibition result in the data set on 3T3-L1 [19] was “Active”. Moreover, in data set [20], the remaining at 0 h was 100%. For the same compound, the remaining at 6 h in data set [21] is 93.6%. Moreover, the IC50 was 700 µM in the data set with Platelet [5], 2100 µM in the data set on Platelet [8] and more than 40 µM in data set [9]. Besides, in the data set on Platelet [22], the inhibition at 100 µM was 21.6%. Moreover, in the data set on Platelet [23], the inhibition at 400 µM is 18.8%. The inhibition at 1.25 µM at hERG (KCNH2) [10] came to 9.06%. 2.5 µM produced 10.8% inhibition against hERG (KCNH2) [11]. For the same compound, on hERG (KCNH2) [12], the inhibition at 5 µM turned out to be 14.5%. Moreover, at 10 µM the inhibition at hERG (KCNH2) [13] was 18%. The compound also came in with an inhibition at 20 µM on hERG (KCNH2) [14] of 26.2%. Besides, at 40 µM the inhibition against hERG (KCNH2) [15] was 39.5%. Moreover, the median lethal dose (LD50) at 336 h in data set [16] was more than 5000 mg/kg.

As usually defined, the EC50 is the concentration that produces a half-maximal response. By IC50 is commonly meant the concentration that gives 50% inhibition. As a reminder, the inhibition is the percentage by which the read-out fell short of the control. As usually defined, the LD50 is the dose expected to kill half of the subjects tested.
